Screening data as filed in PubChem BioAssay.
Sampled rows, rich in hits. Any-hit rate of the full collection: about 2.3%.
SR-BI HDL uptake: inhibitors of mouse SR-BI mediated HDL lipid uptake | Q61009 | ldlA[mSR-BI] CHO cells, DiI-HDL uptake fluorescence, 3 h | inhibition, % at 12.5 µM | 0.96% of 320,000 active | AID 488896;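 active = mean replicate inhibition of at least 70% and a set share of replicates each scoring 70 or more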;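 note: 0% = median of neutral control wells and 100% = median of positive control wells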
Target sequence (Q61009 whole entry, looked up): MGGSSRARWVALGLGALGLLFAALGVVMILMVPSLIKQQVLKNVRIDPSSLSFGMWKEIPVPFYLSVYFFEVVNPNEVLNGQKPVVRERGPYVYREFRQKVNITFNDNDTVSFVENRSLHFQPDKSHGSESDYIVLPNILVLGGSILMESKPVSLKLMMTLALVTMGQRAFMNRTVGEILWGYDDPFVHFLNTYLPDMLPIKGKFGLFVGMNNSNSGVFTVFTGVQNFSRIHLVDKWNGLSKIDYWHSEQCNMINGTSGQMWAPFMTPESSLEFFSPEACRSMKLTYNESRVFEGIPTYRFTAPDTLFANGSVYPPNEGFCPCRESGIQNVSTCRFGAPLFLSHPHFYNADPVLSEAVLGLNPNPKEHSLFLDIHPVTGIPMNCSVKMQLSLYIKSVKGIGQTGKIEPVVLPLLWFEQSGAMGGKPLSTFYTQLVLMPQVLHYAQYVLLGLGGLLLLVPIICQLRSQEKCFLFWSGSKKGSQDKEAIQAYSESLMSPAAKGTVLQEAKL
ATG4B inh: ATG4B (human) cysteine protease inhibition. Q9Y4P1. ATG4B cleavage of LC3-PLA2, NBD-HPC fluorescence, 1 h. inhibition, % at 8.33 µM. 0.51% of 340,000 active. AID 504462; in the data active = inhibition above about 40%
CAL PDZ FP-1: blocks peptide binding to human CAL PDZ domain | Q9HD26 | purified CAL PDZ, TMR-peptide fluorescence polarization, 1 h | inhibition, % at 20 µM | 0.02% of 330,000 active | AID 504414;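 active = highest replicate inhibition of at least 40%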;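 note: plate controls were DMSO neutral control wells for no effect and unlabeled competitor peptide control wells for full effect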
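Read-out basis: mP drop reported as inhibition | Assay system: Tagged CAL PDZ protein CerCALP, purified | Benchmarks: Unlabelled peptide for full inhibition, DMSO wells as neutral | Schedule: 1 h incubation at room temperature before polarization reading | Buffer or medium: Sodium phosphate/NaCl buffer pH 7.4 with TCEP, IgG, Thesit | Doses: Single point, 20 µM | Measured by: Fluorescence polarization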
CAL PDZ FP-2: CAL PDZ (human) peptide binding inhibition | AID 602252 | purified CAL PDZ, TMR-peptide fluorescence polarization, 1 h | 0.92% of 300,000 active | inhibition, % at 24.9 µM;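 active = mean inhibition of at least 30% with at least half of replicates also reaching 30%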;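 note: 0% = DMSO neutral control and 100% = excess unlabeled competitor peptide PRC23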
SR-BI DiI-HDL act: activators of SR-BI mediated HDL lipid uptake; CHO ldlA[mSR-BI] cells, DiI-HDL uptake fluorescence, 3 h; 100 = double the neutral-control signal; activation, % at 12.5 µM; 0.096% of 320,000 active;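 active = mean replicate activation of at least 60% and every replicate at or above 60%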;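 note: 0% = median plate neutral-control signal and 100% = twice that signal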
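Test system: SR-BI-overexpressing, LDLR-lacking CHO cells; Also added: labelled HDL, 10 µg/mL; Measured by: bottom-read cell fluorescence after medium removal, ex 550/em 595 nm; Timing: 3 h uptake period with compound, 37 °C; Buffer or medium: F12, 0.5% BSA, 25 mM HEPES; Doses: single compound concentration, delivered by pin transfer.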
* hit, by the source's call.

How did Cc1cc(F)ccc1S(=O)(=O)N1CCCCC1CCNC(=O)C(=O)NCc1ccccn1 (configuration not stated) do in these assays?
SR-BI HDL uptake: 14.3; ATG4B inh: 1.3; CAL PDZ FP-1: -1.1; CAL PDZ FP-2: -8.9; SR-BI DiI-HDL act: -14.3

Results for CN(CC(=O)NC1CCCC1)S(=O)(=O)c1cccc(Cl)c1 ?
SR-BI HDL uptake: -54.8; ATG4B inh: -3.9; CAL PDZ FP-1: -0.3; CAL PDZ FP-2: -4.8; SR-BI DiI-HDL act: 54.8

What do the screens show for `CC(C)(C)N(Cc1ccccc1)C(=O)COC(=O)CN1C(=O)C2CC=CCC2C1=O` (configuration not stated)?
SR-BI HDL uptake: -14.0; ATG4B inh: 0.9; CAL PDZ FP-1: -0.1; CAL PDZ FP-2: -1.5; SR-BI DiI-HDL act: 14.0

What do the screens show for `O=S(=O)(NCc1cc(-c2ccc(Cl)cc2)no1)c1ccc(Cl)cc1`?
SR-BI HDL uptake: -12.5; ATG4B inh: -18.9; CAL PDZ FP-1: -0.9; CAL PDZ FP-2: 44.1*; SR-BI DiI-HDL act: 12.5

How did COc1ncnc2c1NC(=O)CS2 do in these assays?
SR-BI HDL uptake: 3.1; ATG4B inh: 1.1; CAL PDZ FP-1: 0.1; CAL PDZ FP-2: -0.1; SR-BI DiI-HDL act: -3.1

How did CCCn1c(=O)c(C(=O)NNS(=O)(=O)c2ccc(NC(=O)OC)cc2)c(O)c2ccccc21 do in these assays?
SR-BI HDL uptake: -18.3; ATG4B inh: -10.2; CAL PDZ FP-1: -0.8; CAL PDZ FP-2: 7.9; SR-BI DiI-HDL act: 18.3

How did COc1ccccc1C(=O)NCCC(=O)NCCCSc1ccccc1 do in these assays?
SR-BI HDL uptake: 6.3; ATG4B inh: 4.4; CAL PDZ FP-1: -0.7; CAL PDZ FP-2: -8.0; SR-BI DiI-HDL act: -6.3

Results for Cc1ccc(CC2(c3ccccc3)NC(=O)NC2=O)cc1 (configuration not stated) ?
SR-BI HDL uptake: -25.4; ATG4B inh: 5.6; CAL PDZ FP-1: -0.6; SR-BI DiI-HDL act: 25.4

What do the screens show for `O=C(c1ccccc1)N1N=C(c2cccs2)CC1c1ccccc1O` (configuration not stated)?
SR-BI HDL uptake: 2.6; ATG4B inh: -6.1; CAL PDZ FP-1: -0.1; SR-BI DiI-HDL act: -2.6

How did O=S(=O)(Nc1nccs1)c1ccc(Br)cc1 do in these assays?
SR-BI HDL uptake: -6.7; ATG4B inh: 1.7; CAL PDZ FP-1: -2.6; CAL PDZ FP-2: -2.7; SR-BI DiI-HDL act: 6.7

How did COc1ccc(-c2oc3cccnc3c2/C=C/c2ccc(OC)c(OC)c2)cc1 do in these assays?
SR-BI HDL uptake: 66.9; ATG4B inh: 4.3; CAL PDZ FP-1: 1.5; CAL PDZ FP-2: -11.1; SR-BI DiI-HDL act: -66.9

Results for O=C(Nc1ccccc1Br)c1cc[n+]([O-])cc1 ?
ATG4B inh: -2.0; CAL PDZ FP-1: -0.5

Results for CN1CCN(c2ccccc2NC(=O)c2ccc(-c3cccc([N+](=O)[O-])c3)o2)CC1 ?
SR-BI HDL uptake: 42.7; ATG4B inh: -1.7; CAL PDZ FP-1: 0.1; CAL PDZ FP-2: -3.5; SR-BI DiI-HDL act: -42.7

What do the screens show for `CCCCNC(=O)c1cc2c(-c3ccc(Cl)cc3)nn(C)c2s1`?
SR-BI HDL uptake: 68.7; ATG4B inh: -2.6; CAL PDZ FP-1: -5.6; SR-BI DiI-HDL act: -68.7

Results for O=C(N/N=C/c1ccccc1OC(F)F)c1cc(-c2ccncc2)nc2ccccc12 ?
SR-BI HDL uptake: 89.8*; ATG4B inh: -2.0; CAL PDZ FP-1: -2.1; CAL PDZ FP-2: -2.4; SR-BI DiI-HDL act: -89.8

What do the screens show for `CCOC(=O)C1=NNC(C(=O)c2ccccc2)C1c1ccc(Cl)cc1` (configuration not stated)?
ATG4B inh: 11.4; CAL PDZ FP-1: -0.8

How did O=C(NCCN1CCN(C(=O)c2ccc(Br)cc2)CC1)c1ccc(Br)cc1 do in these assays?
SR-BI HDL uptake: 71.1*; ATG4B inh: -11.7; CAL PDZ FP-1: 0.7; CAL PDZ FP-2: -3.8; SR-BI DiI-HDL act: -71.1

What do the screens show for `CCOC(=O)C1Nc2ccc(C(=O)O)cc2C2C=CCC12` (configuration not stated)?
SR-BI HDL uptake: 0.2; ATG4B inh: 7.5; CAL PDZ FP-2: 43.6*; SR-BI DiI-HDL act: -0.2

What do the screens show for `O=C(COc1ccc(S(=O)(=O)Nc2ccc(Cl)cc2)cc1)N1CCOCC1`?
SR-BI HDL uptake: 12.0; ATG4B inh: 2.5; CAL PDZ FP-1: -0.9; CAL PDZ FP-2: 99.9*; SR-BI DiI-HDL act: -12.0

How did COc1ccc(C2CC(c3ccccc3OC(C)=O)=NN2C(C)=O)cc1 (configuration not stated) do in these assays?
SR-BI HDL uptake: 21.2; ATG4B inh: -5.5; CAL PDZ FP-1: -1.3; CAL PDZ FP-2: 91.1*; SR-BI DiI-HDL act: -21.2

Results for Cc1c(Cl)ccc2c(C(O)CBr)cc(-c3ccccc3)nc12 (configuration not stated) ?
SR-BI HDL uptake: 58.1; ATG4B inh: 5.7; CAL PDZ FP-1: -1.4; CAL PDZ FP-2: 5.4; SR-BI DiI-HDL act: -58.1

How did O=C(N/N=C/c1cc(Cl)cc([N+](=O)[O-])c1O)c1cccc(S(=O)(=O)N2CCOCC2)c1 do in these assays?
SR-BI HDL uptake: 125.4*; ATG4B inh: -13.1; CAL PDZ FP-1: -0.5; CAL PDZ FP-2: -2.0; SR-BI DiI-HDL act: -125.4

How did Cc1cc(NC(=O)CN(C)S(=O)(=O)c2cccc(Cl)c2)no1 do in these assays?
SR-BI HDL uptake: -16.2; ATG4B inh: -7.0; CAL PDZ FP-1: -0.2; CAL PDZ FP-2: 112.5*; SR-BI DiI-HDL act: 16.2

What do the screens show for `Cc1cc(N2CCN(c3ccccc3)CC2)nc2ccccc12`?
SR-BI HDL uptake: 2.4; ATG4B inh: 5.3; CAL PDZ FP-2: 62.1*; SR-BI DiI-HDL act: -2.4

How did CCOc1ccccc1NC(=O)N1CCCC(c2nc(-c3ccc(C)o3)no2)C1 (configuration not stated) do in these assays?
SR-BI HDL uptake: 48.6; ATG4B inh: -10.2; CAL PDZ FP-1: -1.3; CAL PDZ FP-2: 76.0*; SR-BI DiI-HDL act: -48.6

What do the screens show for `Cc1nnc(SCC(=O)N2CC(=O)Nc3ccccc32)n1C`?
SR-BI HDL uptake: -12.3; ATG4B inh: -4.8; CAL PDZ FP-1: -0.4; CAL PDZ FP-2: -0.9; SR-BI DiI-HDL act: 12.3

What do the screens show for `Cc1ccc(S(=O)(=O)N2CCCCC2)cc1NC(=O)COC(=O)C1(C)CC1(Cl)Cl` (configuration not stated)?
SR-BI HDL uptake: -13.5; ATG4B inh: -1.9; CAL PDZ FP-1: -0.1; CAL PDZ FP-2: 66.8*; SR-BI DiI-HDL act: 13.5

What do the screens show for `O=C(CCN1CCOCC1)Nc1cc(C(=O)Nc2ccc(Cl)cc2)ccc1N1CC2CC(C1)c1cccc(=O)n1C2` (configuration not stated)?
SR-BI HDL uptake: 9.6; ATG4B inh: -0.2; CAL PDZ FP-1: -2.8; CAL PDZ FP-2: 62.3*; SR-BI DiI-HDL act: -9.6

What do the screens show for `O=C(NCCC1CCCCN1S(=O)(=O)c1cccs1)C(=O)Nc1cccc(F)c1` (configuration not stated)?
SR-BI HDL uptake: 28.5; ATG4B inh: 7.2; CAL PDZ FP-1: -0.1; CAL PDZ FP-2: 2.5; SR-BI DiI-HDL act: -28.5

Results for Cc1ccccc1NC(=O)Cc1nc(COC(=O)Cc2c(F)cccc2Cl)cs1 ?
SR-BI HDL uptake: 22.3; ATG4B inh: 19.8; CAL PDZ FP-1: -1.4; CAL PDZ FP-2: -2.8; SR-BI DiI-HDL act: -22.3

How did O=C(c1ccccc1)C(CCc1ccccn1)CCc1ccccn1 do in these assays?
SR-BI HDL uptake: -27.6; ATG4B inh: -4.2; CAL PDZ FP-1: 24.0; CAL PDZ FP-2: 46.6*; SR-BI DiI-HDL act: 27.6
